ChEMBL document CHEMBL1122004, “alpha-Adrenergic agents. 2. Synthesis and alpha 1-agonist activity of 2-aminotetralins” (J Med Chem, 1982)

Experiments:
[1] = Alpha-1 adrenergic receptor activation causing vasoconstriction in the isolated rabbit ear artery; assay type: functional, tissue-based; conditions: Oryctolagus cuniculus
Method in brief: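 Isolated rabbit ear artery segments with cocaine 2×10^-6 g/mL present throughout to block neuronal uptake. A cumulative norepinephrine curve (10^-8 to 3×10^-6 M) is run first to set the maximum response. After washout, a cumulative test-drug curve is run, stepping concentration once the response is stable. EC50 = concentration giving 50% of the NE maximum.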

[2] = molecular target: Adrenergic receptor alpha-1 (Homo sapiens) (UniProt P35348+P25100+P35368); test: Dissociation constant for Alpha-1-adrenergic receptor was determined before and after addition of phentolamine; conditions: Oryctolagus cuniculus
Method in brief: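 Rabbit ear artery with cocaine 2×10^-6 g/mL. After cumulative NE and test-drug curves and washout, phentolamine 10^-7 M is superfused for 30 min of equilibration. NE and test-drug curves are then repeated. K_B for phentolamine = [phentolamine]/((EC50 with phentolamine / EC50 without) − 1).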

Compound | EC50 [1] [µM] | Kb [2] [µM]
CCNC1CCc2c(N)ccc(OC)c2C1 (stereo not drawn) | 5.3 | –
CCNC1CCc2ccc(OC)c(OC)c2C1 (stereo not drawn) | > 10 | –
CCNC1CCc2c(I)ccc(OC)c2C1 (stereo not drawn) | 0.021 | 0.011
Cc1ccc(C)c2c1CCC(N)C2 (stereo not drawn) | 10 | –
COc1ccc(SC)c2c1CC(N)CC2 (stereo not drawn) | 0.012 | 0.005
COc1ccc(OC)c2c1CCC(N)C2 (stereo not drawn) | 0.12 | 0.006
COc1cccc2c1CCC(N)C2 (stereo not drawn) | 2.2 | 0.007
NC[C@H](O)c1ccc(O)c(O)c1 [NOREPINEPHRINE] | 0.15 | –
CCNC1CCc2c(OC)ccc(Cl)c2C1 (stereo not drawn) | 0.064 | 0.014
COc1ccc(OC)c(C(O)C(C)N)c1 (stereo not drawn) [METHOXAMINE] | 0.72 | 0.011
COc1cc2c(cc1OC)CC(N)CC2 (stereo not drawn) | > 10 | –
CNC1CCc2c(OC)ccc(OC)c2C1 (stereo not drawn) | 0.086 | 0.011
NC1CCc2ccccc2C1 (stereo not drawn) | > 30 | –
COc1ccc(OC)c2c1CCC(N(C)C)C2 (stereo not drawn) | 0.081 | 0.015
CCNC1CCc2c(OC)ccc(SC)c2C1 (stereo not drawn) | 0.14 | 0.016
COc1cccc2c1CC(N)CC2 (stereo not drawn) | 1.7 | 0.012
COc1ccc(SC)c2c1CC(N(C)C)CC2 (stereo not drawn) | 0.014 | 0.009
CCNC1CCc2c(SC)ccc(OC)c2C1 (stereo not drawn) | 0.026 | –
COc1ccc(Cl)c2c1CCC(N)C2 (stereo not drawn) | 0.23 | 0.013
CCNC1CCc2c(OC)ccc(OC)c2C1 (stereo not drawn) | 0.081 | 0.008
CCNC1CCc2c(OC)ccc(I)c2C1 (stereo not drawn) | 0.064 | 0.012
CCCNC1CCc2c(OC)ccc(OC)c2C1 (stereo not drawn) | 1.1 | 0.018
CCNC1CCc2c(Sc3ccccc3)ccc(OC)c2C1 (stereo not drawn) | 0.7 | –
